The sample as a whole holds a higher share of hits than the screen did.
FLuc inhib CS: counter-screen for luciferase assay inhibitors: firefly luciferase inhibition. ATPLite firefly luciferase biochemical luminescence, 10 min. inhibition, % at 10 µM. 1.5% of 200,000 active. AID 1006;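 active means inhibition above about 50% when tested at 10 µM, limit read from the data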
Diaphorase act: diaphorase activation or chemical reduction counter-screen; 0.005% of 190,000 active; AID 1229; activation factor at 20 µM; Diaphorase/resazurin coupled assay, resorufin fluorescence, 16 min; active compounds read high; 1 = vehicle wells, 0 = NADH-free wells;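 active means diaphorase activity raised at least twofold by the compound at 20 µM; inactive means activation factor below 2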
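Material: purified diaphorase enzyme from Clostridium kluyveri; Also added: 0.114 mM NADH and 0.1 mM resazurin, final amounts; Doses: single compound dose of 20 µM, 1% DMSO final; Times: 16 min enzyme reaction, ambient temperature; Detection: resorufin fluorescence, excitation 544 nm, emission 590 nm; Measure: increased resorufin signal from activators or reducing compounds.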
ABCB6 inh MLPCN: blocks the human ABCB6 transporter. Q9NP58. K562-ABCB6 porphyrin accumulation, flow cytometry, 1 h; active compounds read low. fluorescence ratio to DMSO, % at 10 µM. 0.19% of 360,000 active. AID 602162;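 active means fluorescence ratio to DMSO below 75%, the collection mean minus 3 SD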;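 further: signal is porphyrin accumulated inside mitochondria; 100% equals median channel fluorescence of DMSO control wells; lower ratio means ABCB6 inhibition with less porphyrin fluorescence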
Target sequence (Q9NP58 whole entry, looked up): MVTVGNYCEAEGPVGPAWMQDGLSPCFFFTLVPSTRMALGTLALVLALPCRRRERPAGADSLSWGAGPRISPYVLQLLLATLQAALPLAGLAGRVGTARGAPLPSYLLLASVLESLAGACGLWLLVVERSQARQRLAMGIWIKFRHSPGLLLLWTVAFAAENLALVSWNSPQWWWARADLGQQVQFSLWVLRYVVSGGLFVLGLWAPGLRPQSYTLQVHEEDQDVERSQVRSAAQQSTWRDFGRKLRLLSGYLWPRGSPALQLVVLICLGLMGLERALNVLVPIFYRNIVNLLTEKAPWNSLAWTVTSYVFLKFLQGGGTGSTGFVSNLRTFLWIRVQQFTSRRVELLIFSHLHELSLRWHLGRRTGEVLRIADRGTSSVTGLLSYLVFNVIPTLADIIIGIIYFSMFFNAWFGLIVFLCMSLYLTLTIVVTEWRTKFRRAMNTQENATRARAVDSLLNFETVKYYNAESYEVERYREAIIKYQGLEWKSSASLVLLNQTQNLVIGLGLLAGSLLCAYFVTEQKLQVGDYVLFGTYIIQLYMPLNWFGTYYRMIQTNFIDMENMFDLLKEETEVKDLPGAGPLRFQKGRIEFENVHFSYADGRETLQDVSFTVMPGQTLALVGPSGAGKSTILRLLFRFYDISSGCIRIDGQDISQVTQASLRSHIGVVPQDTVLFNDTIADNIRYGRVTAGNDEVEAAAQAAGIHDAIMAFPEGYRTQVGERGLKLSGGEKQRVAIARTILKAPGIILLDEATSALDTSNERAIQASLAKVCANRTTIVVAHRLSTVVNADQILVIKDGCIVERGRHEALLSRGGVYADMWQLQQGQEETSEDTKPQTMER
ABCB1 inh: human ABCB1 inhibition, ABCG2 as counter-screen. CCRF-Adr cells, JC-1 efflux, flow cytometry. AID 1326. 0.067% of 190,000 active. inhibition, % at 6.6 µM. P08183; in the data active means inhibition above about 40%;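 further: 0% = vehicle and 100% = reference inhibitor; higher value means more JC-1 retained so stronger ABCB1 efflux block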
FLuc stim CS: affects firefly luciferase, flagging false hits in luciferase stimulation screens | ATPlite luciferase biochemical, luminescence, 10 min; 0 = ATP-free wells, 1 = DMSO control | activation factor at 10 µM | 200,000 tested, under 10 active | AID 1027;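 active means luciferase activation factor, scaled between plate controls, of at least 2 with compound at 10 µM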
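System: luciferase plus luciferin reagent, cell-free; medium: PBS as buffer for the ATP substrate; dosing: test compounds dosed from 2 mM stocks in 100% DMSO; timing: 10 min post-reagent at room temperature; measured by: luminescence measurement of luciferase light output; evaluation: luciferase activation, seen as luminescence increase over controls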
ABCG2 block: inhibitors of human ABCG2 transporter, ABCB1 counter-screen; IgMXP3 cells, JC-1 efflux, flow cytometry; inhibition, % at 6.6 µM; 0.1% of 190,000 active;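 active means inhibition above 80%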;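 further: 0% = DMSO and 100% = nicardipine control wells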
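material = IgMXP3 (ABCG2) plus far-red-tagged CCRF-Adr (ABCB1) cells | amount = 3 million cells/mL, equal mix of both lines | also added = JC-1 transporter substrate | dosing = one concentration, 6.6 µM final | schedule = 10 min at 25 °C | measured by = flow cytometric JC-1 green MFI at 530 nm | read-out basis = percent efflux inhibition, scaled nicardipine 100% to DMSO 0%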
ABCB6 inh CP1: inhibitors of human ABC transporter ABCB6. K562-ABCB6 porphyrin accumulation, flow cytometry, 1 h; active compounds read low. ratio response (% of DMSO), % at 10 µM. shares compounds with ABCB6 inh MLPCN. 700 tested, under 10 active. AID 602430;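 active means repeat-averaged ratio response below 75% of DMSO, the collection mean minus 3 SD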;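 further: median porphyrin fluorescence at 575 nm with 488 nm excitation from mitochondria; lower ratio means less porphyrin signal so ABCB6 inhibition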
The depositor's hits bear a star; . = no result shown.

SMILES	FLuc inhib CS	Diaphorase act	ABCB6 inh MLPCN	ABCB1 inh	FLuc stim CS	ABCG2 block	ABCB6 inh CP1
CCCCNc1oc(-c2ccc(OC)cc2)nc1S(=O)(=O)c1ccccc1	-2	1	69*	0	1	2	99
Cn1c(=O)c2ncn(CC(=O)NCCOCc3ccccc3Cl)c2n(C)c1=O	-3	0.9	66*	1	1	5	100
CCOC(=O)C1CCN(S(=O)(=O)c2ccc(C(=O)OC)cc2)CC1	-2	1	98	0	1	0	97
CC1CCN(C(=O)c2ccc(NC(=O)c3cccs3)cc2)CC1	.	.	53*	.	.	.	102
O=C(NCCOc1ccc(Cl)cc1)c1ccco1	.	.	102	.	.	.	.
C#CCCc1ccccc1/C=[N+](/C)[O-]	.	.	101	.	.	.	.
CCOC(=O)/C=C/C(=O)N1CCc2ccccc21	19	0.9	84	1	0.8	8	.
C/C=C(\C)CN1CCN(c2cccc(C)c2C)CC1	-10	1	24*	1	1.1	14	95
COCCCN=C1NN=C(c2cc(C)n(-c3ccccc3)c2C)CS1	18	0.9	100	4	0.8	12	.
COc1ccc(NC(=O)CSc2nnc(CN3CCOCC3)n2C)cc1Cl	.	.	98	.	.	.	.
CC(C(=O)NC(=O)NC1CCCCC1)N1CCN(C(c2ccccc2)c2ccccc2)CC1 (centres undefined)	-6	0.7	73*	3	1.1	2	100
COc1ccccc1C1C(C#N)=C(N)N(N(C)C)C2=C1C(=O)CC(C)(C)C2 (centres undefined)	.	.	51*	.	.	.	96
O=C(c1ccccc1)N1CCN=C1c1ccccc1	-4	0.9	100	0	1	3	.
CCCNC(=O)CCc1nnc2ccc(N3CCC(C)CC3)nn12	.	.	98	.	.	.	95
COc1ccc(C(=O)N2CCN=C2c2ccccc2)cc1OC	-8	0.9	73*	0	1.1	4	100
CN(C(=O)c1ccco1)c1nnc(C23CC4CC(CC(C4)C2)C3)s1	21	1	98	1	0.8	2	.
COc1ccc(-n2c(SCC(=O)NC3CC3)nc3ccccc3c2=O)cc1OC	.	.	103	.	.	.	.
Cc1cc(C2=NNC(=NC3CC3)SC2)c(C)n1-c1c(C)n(C)n(-c2ccccc2)c1=O	-4	1.1	99	0	1	3	.
Cc1ccc(-c2nc3s/c(=C\c4ccco4)c(=O)n3n2)cc1	26	0.9	70*	0	0.7	1	103
CCOc1ccccc1C1c2[nH]c3ccccc3c2C[C@H]2C(=O)N(C3CC3)CC(=O)N12 (some centres undefined)	.	.	105	.	.	.	.
Cc1ccc(C#N)c(SCc2ccccc2[N+](=O)[O-])n1	-5	0.8	95	4	1	55	.
CC(=O)Nc1ccc(NC(=O)C2Cc3c(-c4cccc(C(C)=O)c4)ccnc3O2)cc1 (centres undefined)	.	.	102	.	.	.	102
Cc1cccc(OCCSc2nc3ncnc(N)c3[nH]2)c1	-4	1	71*	0	1	6	102
O=C(C[C@@H]1C/C=C\C[C@H](NC(=O)OCC2c3ccccc3-c3ccccc32)C(=O)O[C@H](c2ccccc2)CNC1=O)NCCO	.	.	95	.	.	.	.
CCOC(=O)CN1C(c2ccc(O)cc2)Nc2ccc(Br)cc2C1c1ccccc1 (centres undefined)	-1	0.8	73*	1	1	4	95
SMILES	FLuc inhib CS	Diaphorase act	ABCB6 inh MLPCN	ABCB1 inh	FLuc stim CS	ABCG2 block	ABCB6 inh CP1
O=[N+]([O-])c1ccccc1NCCNS(=O)(=O)c1ccc(Cl)cc1	-3	0.8	90	1	1	13	.
CCC(=O)Nc1ccc(N2CCN(C(=O)c3ccccc3C)CC2)cc1	-1	0.8	65*	0	1	0	98
CCCCc1c(C)nc2nc(SCc3ccc(Cl)cc3)[nH]n2c1=O	.	.	101	.	.	.	.
Cc1ccc(C#N)c(SCC(=O)Nc2nccs2)n1	12	0.9	98	0	0.9	7	.
Cc1ccc(F)c(S(=O)(=O)NC(=O)C2(C)CCN2C(=O)Cc2cccc3ccccc23)c1 (centres undefined)	.	.	85	.	.	.	97
CCc1ccc(C(O)c2ncc(-c3ccccc3OC)[nH]2)cc1 (centres undefined)	.	.	73*	.	.	.	98
N#C/C(=C\c1cccs1)C(=O)NCc1ccccc1	5	0.9	96	0	1	2	.
CCOC(=O)CSc1ccc(-c2nc3ccccc3[nH]2)cn1	22	0.9	85	1	0.8	19	.
CC1(Oc2cccc(C#N)c2)CCN(Cc2csc3ccccc23)C1 (centres undefined)	.	.	100	.	.	.	.
CC1(C(=O)NS(=O)(=O)c2ccccc2Cl)CCN1C(=O)C1(c2ccc(Cl)cc2)CC1 (centres undefined)	.	.	94	.	.	.	96
CCOC(=O)C1CCN(S(=O)(=O)c2ccc(Br)c(OCC)c2)CC1	-3	0.8	91	3	1	4	99
Cc1c(C#N)c(NC(=O)CCl)n(Cc2ccccc2)c1C	-6	0.9	107	0	1.1	1	.
COc1ccccc1-c1sc2ccccc2c1-c1cnc(N2CCOCC2)nc1	.	.	95	.	.	.	.
CC(C)C[C@H](NC(=O)Nc1ccccc1F)C(=O)O	-6	1	45*	-2	1.1	-5	98
CCn1c(=O)n(CC)c2cc(N3CCCC3)c(NC(=O)c3ccccc3C)cc21	.	.	64*	.	.	.	98
O=C(NCc1ccc(F)cc1Cl)C1CCN(S(=O)(=O)N2CCC3(CC2)OCCO3)CC1	-8	1	69*	1	1.1	9	96
O=C(NCc1cccs1)c1nc2c(nnn2Cc2ccccc2Cl)c(=O)[nH]1	1	0.8	70*	0	1	-1	97
COc1ccc(CN2CCN(c3ncccn3)CC2)c(C)c1C	.	.	97	.	.	.	.
O=C(N/N=C\c1ccc(Cl)s1)c1ccc(Cn2cccn2)o1	2	0.8	102	0	1	3	.
Cc1ccc(CNC(=O)c2cc(=O)c3ccccc3o2)cc1	.	.	95	.	.	.	.
Cc1cccc(NC(=O)c2oc3ccc(S(=O)(=O)N4CCOCC4)cc3c2C)c1C	-6	0.9	68*	1	1.1	35	99
O=C(O)c1ccc(C(=O)O)c(C(=O)c2ccc(NC(=O)c3ccccc3)cc2)c1	.	.	101	.	.	.	.

Compound activity: PubChem, several laboratories
